According to ChEMBL document CHEMBL1128451, “Synthesis and anti-DNA viral activities in vitro of certain 2,4-disubstituted-7-(2-deoxy-2-fluoro-beta-D-arabinofuranosyl)pyrrolo[2,3-d d pyrimidine nucleosides” (J Med Chem, 1995):
Converted amounts (≈) assume the structure as drawn.

Legend:
MRC5 [1] = experiment: Anti HCMV (human cytomegalovirus) activity in MRC-5 cells infected with […] strain of HCMV (plaque reduction assay).; format: functional, cell-based
[2] = Visual cytotoxicity of stationary MRC-5 cells, median toxic concentration is evaluated by anti HCMV plaque reduction assay performed in MRC-5 cells using the AD169 strain of HCMV; format: cell-based, MRC5; conditions: human, read-out: TC50 (the source's name)
Summary of the method: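 Stationary uninfected MRC-5 cells scored visually for cytotoxicity from 0 (none at 20-fold magnification) to 4 (cell sheet nearly destroyed); median toxic concentration reported.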

[3] = Anti viral activity against 2.2.15 cells (concentration required to reduce the log phase cell growth by 50%).; format: cell-based; conditions: human, 2.2.15 cells (HepG2-derived); read-out: TC50 (the source's name)
Summary of the method: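 Growing 2.2.15/HepG2 cells at 1.7×10^4/well, subconfluent on collagen-coated plates, given compound dilutions in quadruplicate. Drug medium refreshed every second day. Proliferation read on days 0, 4, 8 and 12; TC50 is the concentration giving 50% inhibition of proliferation after 12 days' exposure. Mean of three or more experiments.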

HepG2 = experiment: Ability to inhibit the episomal HBV-DNA in 2.2.15 cells.; format: functional, cell-based; conditions: Homo sapiens
[4] = Anti viral activity against Vero cells (concentration required to reduce the log phase cell growth by 50%).; format: cell-based; conditions: chlorocebus sabaeus, read-out: TC50 (the source's name)
Summary of the method: (§1)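 Log-phase Vero cells, 5000 cells per assay, exposed to compound for 4 days in quadruplicate. Growth measured by tetrazolium-based (CellTiter 96 aqueous) proliferation read-out; averaged data used to calculate TC50, the concentration reducing cell growth by 50%.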

MRC5 [5] = experiment: Plaque reduction performed using the DHPG- resistant D16 strain of HCMV in MRC-5 cell line; format: functional, cell-based; conditions: Homo sapiens
Summary of the method: (§2)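 Plaque reduction in MRC-5 cells, grown in MEM(E) with 10% FBS and passaged 1:2, infected with the DHPG-resistant D16 HCMV strain, a viral polymerase mutant. IC50 is the concentration reducing plaques by 50%, derived from a regression line of inhibition versus log concentration. Ganciclovir served as the positive control.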

Vero [6] = experiment: Ability to inhibit the Cytopathic effect of HSV-1 in vero cells.; format: functional, cell-based; conditions: Chlorocebus sabaeus
Vero [7] = experiment: Ability to inhibit the Cytopathic effect of HSV-2 in vero cells.; format: functional, cell-based; conditions: Chlorocebus sabaeus
[8] = Visual cytotoxicity of stationary MRC-5 cells, median toxic concentration is evaluated by plaque reduction assay performed in DHPG- resistant D16 strain of HCMV; format: cell-based, MRC5; conditions: human, read-out: TC50 (the source's name)
Summary of the method: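 Uninfected stationary MRC-5 cells were scored by eye for cytotoxicity, from 0 (none visible at 20-fold magnification) to 4 (cell sheet nearly destroyed). The value is the median toxic concentration.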

HFF [9] = experiment: Plaque reduction and cytotoxicity performed in HFF cell line Hs 68; format: functional, cell-based; conditions: Homo sapiens
[10] = Visual cytotoxicity of […], median toxic concentration is evaluated by plaque reduction assay performed in HFF Cell line Hs 68; format: cell-based; conditions: human
[11] = Anti viral activity against MRC-5 cells (concentration required to reduce the log phase cell growth by 50%).; format: cell-based, MRC5; conditions: human, read-out: TC50 (the source's name)
Summary of the method: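 Growing MRC-5 cells; growth inhibition measured with the CellTiter 96 aqueous proliferation assay. TC50 is the concentration reducing log-phase cell growth by 50%.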

[12] = Visual cytotoxicity of […], median toxic concentration is evaluated by anti HCMV plaque reduction assay performed in HFF Cell line Hs 68; format: cell-based; conditions: human, read-out: TC50 (the source's name)
HFF [13] = experiment: Anti HCMV(human cytomegalovirus) activity in MRC-5 cells infected with DHPG-resistant D16 strain of HCMV(plaque reduction assay).; format: functional, cell-based; summary of the method: as §2
[14] = Visual cytotoxicity of stationary HFF Cell line Hs68, median toxic concentration is evaluated by anti HCMV plaque reduction assay performed in HFF Cell line Hs 68; format: cell-based; conditions: human, read-out: TC50 (the source's name)
Summary of the method: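 Stationary uninfected HFF Hs68 cells scored visually for cytotoxicity from 0 (none at 20-fold magnification) to 4 (cell sheet nearly destroyed); median toxic concentration reported.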

[15] = Anti viral activity against vero cells (concentration required to reduce the log phase cell growth by 50%).; format: cell-based; conditions: chlorocebus sabaeus, read-out: TC50 (the source's name); summary of the method: as §1
HFF [16] = experiment: Anti HCMV(human cytomegalovirus) activity in HFF cell line Hs 68 infected with […] strain of HCMV(plaque reduction assay).; format: functional, cell-based
Summary of the method: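 HCMV AD169 plaque reduction in diploid human foreskin fibroblast line Hs68, grown in MEM(E) with 10% FBS and passaged 1:2. IC50 is the concentration cutting plaque number by 50%, calculated by linear regression of inhibition against log drug concentration. Values are averages of three or more experiments. Ganciclovir was the positive control.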

| IC50 (HepG2) [mg/L] | Structure (SMILES) | IC50 (MRC5 [1]) [mg/L] | CC50 [2] [mg/L] | GI50 [3] [mg/L] | other results |
| --- | --- | --- | --- | --- | --- |
| – | COc1nc(N)nc2c1ccn2[C@@H]1O[C@H](CO)[C@@H](O)[C@@H]1F | > 100 | > 100 | – | – |
| – | Nc1ncc2c(n1)N([C@@H]1O[C@H](CO)[C@@H](O)[C@@H]1F)CC2 | > 100 | 32 (≈ 118 µM) | – | – |
| – | NSc1nc(N)nc2c1ccn2[C@@H]1O[C@H](CO)[C@@H](O)[C@@H]1F | > 100 | > 100 | – | – |
| 2.1 (≈ 9.94 µM) | Nc1ccn([C@H]2CC[C@@H](CO)O2)c(=O)n1 [ZALCITABINE] | – | – | 64 (≈ 303 µM) | – |
| > 30 | Nc1nc(N)c2ccn(C3OC(CO)CC3F)c2n1 (stereo unspecified) | > 100 | > 100 | 149 (≈ 558 µM) | IC50 (Vero [6]): > 100 mg/L; IC50 (Vero [7]): > 100 mg/L |
| – | Nc1nc2c(ncn2COC(CO)CO)c(=O)[nH]1 [GANCICLOVIR] | 3.2 (≈ 12.5 µM) | > 1000 | – | CC50 [12]: > 1000 mg/L; IC50 (HFF [13]): 52 mg/L (≈ 204 µM); CC50 [14]: > 1000 mg/L; CC50 [15]: 270 mg/L (≈ 1060 µM); IC50 (HFF [16]): 4.4 mg/L (≈ 17.2 µM); GI50 [11]: > 500 mg/L |
| – | NC1=NC(=S)C2C=CN([C@@H]3O[C@H](CO)[C@@H](O)[C@@H]3F)C2=N1 (stereo partly specified) | > 50 | > 50 | – | – |
| 60 (≈ 211 µM) | Nc1nc2c(ccn2[C@@H]2O[C@H](CO)[C@@H](O)[C@@H]2F)c(=O)[nH]1 | 51 (≈ 179 µM) | > 100 | > 100 | – |
| – | Nc1ncc2ccn([C@@H]3O[C@H](CO)[C@@H](O)C3F)c2n1 (stereo partly specified) | 16 (≈ 59.6 µM) | > 100 | – | – |
| – | Nc1nc(Cl)c2ccn([C@@H]3O[C@H](CO)[C@@H](O)[C@@H]3F)c2n1 | > 100 | 32 (≈ 106 µM) | – | – |
| – | Nc1nc([SeH])c2ccn([C@@H]3O[C@H](CO)[C@@H](O)[C@@H]3F)c2n1 | 10 (≈ 28.8 µM) | 178 (≈ 513 µM) | – | – |

| Structure (SMILES) | IC50 (HepG2) [mg/L] | IC50 (MRC5 [1]) [mg/L] | CC50 [2] [mg/L] | GI50 [3] [mg/L] | other results |
| --- | --- | --- | --- | --- | --- |
| Nc1nc(N)c2ccn([C@@H]3O[C@H](CO)[C@@H](O)[C@@H]3F)c2n1 | 0.7 (≈ 2.47 µM) | 3.7 (≈ 13.1 µM) | > 100 | 630 (≈ 2220 µM) | CC50 [4]: 53 mg/L (≈ 187 µM); IC50 (MRC5 [5]): 11 mg/L (≈ 38.8 µM); IC50 (Vero [6]): 4.1 mg/L (≈ 14.5 µM); IC50 (Vero [7]): 6.3 mg/L (≈ 22.2 µM); CC50 [8]: > 100 mg/L; IC50 (HFF [9]): 3.4 mg/L (≈ 12 µM); CC50 [10]: > 1000 mg/L; GI50 [11]: 11.4 mg/L (≈ 40.2 µM) |
